High-throughput results: PubChem, The Scripps Research Institute Molecular Screening Center
OPRM1-OPRD1 ag = agonists of OPRM1-OPRD1 heterodimerization, primary screen, cell-based, luminescence. Mu-type opioid receptor (Homo sapiens) + Delta-type opioid receptor (Homo sapiens), …. cells. activation, % at 9.3 µM. 340,000 compounds, 0.3% hits; in the data active = activation above about 18%
HTR5A ag ctr = HTR5A agonists in luminescence cell assay, primary screen, counter-screen for OPRM1-OPRD1 heterodimer agonist project, full-deck HTS; cell-based; AID 504692, 2011; 340,000 compounds, 0.61% hits; 5-hydroxytryptamine receptor 5A (Homo sapiens), P47898; activation, % at 9.3 µM; in the data active = activation mostly above about 9.5%, no sharp cut-off; inactive = mostly below about 7.6%
MC4R antagonist = MC4R antagonists of cAMP signaling, primary screen, cell-based, TR-FRET, antagonist arm of biased-ligand search. inhibition, % at 6.5 µM. AID 540295, 2011. Melanocortin receptor 4 (Homo sapiens), P32245. 360,000 compounds, 0.48% hits. MC4R-expressing cells, MTII-stimulated cAMP, LANCE TR-FRET;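 active = inhibition above its plate's cutoff, the mean of tested wells on that plate plus 3 SD, cut at about 29% in these data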
Target sequence (P32245 whole entry, looked up): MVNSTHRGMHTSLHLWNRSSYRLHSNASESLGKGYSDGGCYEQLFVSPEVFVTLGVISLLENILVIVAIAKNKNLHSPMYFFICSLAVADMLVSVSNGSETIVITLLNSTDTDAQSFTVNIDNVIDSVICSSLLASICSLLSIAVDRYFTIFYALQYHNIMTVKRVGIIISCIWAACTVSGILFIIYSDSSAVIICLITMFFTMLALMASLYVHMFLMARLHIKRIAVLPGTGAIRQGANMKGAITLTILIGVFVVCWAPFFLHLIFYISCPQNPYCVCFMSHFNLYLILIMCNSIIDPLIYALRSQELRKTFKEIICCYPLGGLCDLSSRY
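material = U2OS cells stably expressing human melanocortin 4 receptor (MC4R) | also added = Melanotan II challenge | dosing = single nominal compound dose of 6.5 µM | detection = TR-FRET with Eu-cAMP and labeled anti-cAMP, 671 nm | replication = singlicate | timing = compound 30 min, challenge 1 h, detection 1 h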
MOR-DOR inv ag = inverse agonists of MOR-DOR heterodimerization, primary screen, cell-based, luminescence. 340,000 compounds, 0.21% hits. AID 504357, 2011. Mu-type opioid receptor (Homo sapiens) + Delta-type opioid receptor (Homo sapiens), …. inhibition, % at 9.3 µM. cell-based MOR-DOR heterodimer luminescence, inverse agonism; in the data active = inhibition above about 22%, passing the limit was not always enough
HTR5A inv ag = HTR5A inverse agonists in luminescence cell assay, primary screen, counter-screen for OPRM1-OPRD1 heterodimer inverse agonist project, full-deck HTS; AID 504634, 2011; 340,000 compounds, 0.083% hits; 5-hydroxytryptamine receptor 5A (Homo sapiens), P47898; HTR5A cell line, inverse agonism; inhibition, % at 9.3 µM; in the data active = inhibition mostly above about 23%, no sharp cut-off; inactive = mostly below about 18%
MC4R ag barr = MC4R agonists recruiting beta-arrestin, primary screen, cell-based, luminescence, agonist arm of biased-ligand search | Melanocortin receptor 4 (Homo sapiens), P32245 | U2OS MC4R beta-arrestin complementation; percent of melanotan II response, DMSO zero | activation, % at 8.9 µM | 360,000 compounds, 0.98% hits | AID 540308, 2011;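 active = activation above a per-plate cutoff, the mean activation of sample wells on that plate plus 3 SD, cut at about 8% in these data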
MC4R barr ag = MC4R beta-arrestin agonists, retest, confirmation, cell-based, luminescence, U2OS. shares compounds with MC4R ag barr. 2,400 compounds, 31% hits. U2OS MC4R beta-arrestin recruitment; scaled DMSO 0%, Melanotan II 100%. activation, % at 8.9 µM;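 active = mean activation across replicates above the hit cutoff set in the earlier primary screen, cut at about 8% in these data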
MOR-DOR barr ag = agonists of MOR-DOR heterodimerization, counter-screen for MC4R biased agonist project, cell-based, luminescence; shares compounds with MC4R ag barr; activation, % at 9.2 µM; 2,400 compounds, 5.8% hits; U2OS PathHunter beta-arrestin, beta-gal luminescence; percent of deltorphin B response, DMSO zero;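 active = mean activation across replicates exceeds the hit threshold derived in the earlier primary screen, cut at about 18% in these data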
Numbers stand for hits; i = inactive; nt = no result given. This is a sample that favours compounds with a hit; in the whole collection about 2.4% have one here.

SMILES	OPRM1-OPRD1 ag	HTR5A ag ctr	MC4R antagonist	MOR-DOR inv ag	HTR5A inv ag	MC4R ag barr	MC4R barr ag	MOR-DOR barr ag
O=C(CSc1nnc(COc2ccc(Cl)cc2)n1Cc1ccco1)c1ccccc1F	i	i	i	i	i	22	i	i
COc1ccc(-c2nc3ccccc3[nH]2)cc1	i	i	i	i	i	i	nt	nt
COC(=O)c1cc(=O)n(-c2ccc(C(F)(F)F)cc2)[nH]1	i	i	i	i	i	i	nt	nt
CC(C)C(NC(=O)c1c(F)cccc1F)C(=O)NCCc1ccc(S(N)(=O)=O)cc1 (stereo unspecified)	i	i	i	i	i	i	nt	nt
CCCc1nn(C)c(C(=O)Nc2ccc(C)c(C)c2)c1Cl	i	i	i	i	i	i	nt	nt
Fc1ccc(-n2nnnc2-c2cnc(-c3cccs3)nc2C(F)(F)F)cc1	i	i	i	i	i	11	i	i
CC(=O)c1ccc(-c2cnc3c(NC=O)cc(-c4ccc(C(=O)NC5CC5)cc4)cn23)cc1	nt	nt	i	nt	nt	11	i	i
COc1cc(NC(=O)c2cccc(F)c2)ccc1NC(=O)c1cc2ccccc2o1	i	i	i	i	i	12	i	i
COc1cc(NC(=O)c2ccc(OC)c([N+](=O)[O-])c2)ccc1NC(=O)c1ccco1	i	i	i	i	i	i	nt	nt
Cc1ccc(CNC(=O)c2ccc3c(=O)c(O)c(-c4ccc(C)cc4)[nH]c3c2)cc1	i	i	i	i	i	13	i	i
